This is a sample that favours compounds with a hit; in the whole collection about 3.1% have one here.
FN deposit inh – fibronectin deposition inhibition | AH1F fibroblasts, Alexa488-fibronectin deposition fluorescence, overnight | inhibition, % at 12.6 µM | actives 0.086% (n = 350,000) | AID 743247;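 active = mean inhibition across replicates of 30% or more, regardless of how many single replicates reach that level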;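 note: positive control wells lacked labelled fibronectin entirely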
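Material: AH1F fibroblast monolayer depositing Alexa488-labelled fibronectin into matrix / Amount: 10000 AH1F cells per well / Signal: fluorescence 485/525 nm / Medium: DMEM, 2% serum / Compound: single dose, pinned / Incubation: 1 h cell adhesion before compound, then overnight fibronectin incubation / Reagent: Alexa488-FN, 24 nM final / Read-out: inhibition of fibronectin deposition signal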
PAX8 reporter – PAX8 transcriptional activity inhibition. RMG-I TPO-luciferase reporter, SteadyGlo, 24 h. inhibition, % at 12.6 µM. actives 1.2% (n = 360,000). AID 652154;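 active = mean replicate inhibition at least 60% with every replicate also reaching 60%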;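 note: luciferase light reporting Pax8 driven TPO promoter activity; plate controls were median of neutral control wells for no effect and mitoxantrone controls for full effect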
PGC1a acetyl inh – modulators of PGC1a acetylation; U2OS PGC1a acetylation, AlphaScreen anti-acetyl-lysine; with virally co-expressed GCN5 acetyltransferase; inhibition, % at 15.6 µM; AID 651687; actives 0.17% (n = 350,000);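 active = every replicate shows inhibition of at least 40%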;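 note: 0% = neutral control wells and 100% = positive control wells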
EWS-Fli inh – inhibitors of EWS/Fli oncoprotein transcriptional activity; actives 0.67% (n = 350,000); AID 651661; inhibition, % at 12.6 µM; A673 NR0B1-luciferase reporter, viability-normalised;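 active = mean inhibition of at least 50% after viability correction, with every replicate also passing that limit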;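 note: firefly luciferase signal divided by Alamar Blue viability fluorescence both relative to DMSO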
FGF22 binding – FGF22 (human) thermal shift binding. activity (Tm shift, normalised), % at 9.99 µM. AID 651658. recombinant FGF22 thermal shift, SYPRO orange fluorescence; percent of sucrose octasulfate shift, DMSO zero. actives 1.5% (n = 340,000). Q9HCT0;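 active = mean Tm shift, scaled 0 neutral to 100 positive control, at about 1.3% or above, every replicate too, limit read from the data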
Target sequence (Q9HCT0 whole entry, looked up): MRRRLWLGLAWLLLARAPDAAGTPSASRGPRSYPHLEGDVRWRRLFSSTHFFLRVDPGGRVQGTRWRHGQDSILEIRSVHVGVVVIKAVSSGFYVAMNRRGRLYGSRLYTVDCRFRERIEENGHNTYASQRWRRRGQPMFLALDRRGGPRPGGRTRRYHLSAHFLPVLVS
HIV Env fusion – HIV envelope-mediated fusion inhibition; HeLa-JRFL Env/CEM21 cell fusion, luciferase; inhibition, % at 12.3 µM; actives 1.1% (n = 360,000);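 active = mean replicate inhibition score of at least 50 and every replicate individually at or above 50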;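 note: 0% = plate neutral controls and 100% = maraviroc near 300 nM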
Numbers without * were called inactive; i = inactive; / = not tested or not shown; [ ] = remark or other dose.

SMILES	FN deposit inh	PAX8 reporter	PGC1a acetyl inh	EWS-Fli inh	FGF22 binding	HIV Env fusion
CCCc1ccc(-c2ccc(/C=C/C(=O)O)cc2)nc1	1.4	-18.6	/	56.5*	0.3	60.7*
C[C@@H]1CCCCO[C@H](CN(C)C(=O)Nc2ccc(C(F)(F)F)cc2)[C@@H](C)CN([C@H](C)CO)C(=O)c2cc(NC(=O)NC3CCCCC3)ccc2O1	2.6	6.3	-0.6	3.4	-0.4	-10.3[16.7 µM]
COc1cccc(CN2CCC(CO)(CC3CCCCO3)CC2)c1 (stereo unspecified)	-1.9	-3.7	99.9*	4.6	0.1	2.3
CC(C)C#Cc1ccc2c(c1)O[C@@H](CN(C)C(=O)C1CCCCC1)[C@H](C)CN([C@H](C)CO)S2(=O)=O	/	/	-0.9	24.0	/	57.8*[16.7 µM]
COc1ccc(CN(C)C[C@@H]2Oc3ccc(NS(=O)(=O)c4cccs4)cc3CC(=O)N([C@H](C)CO)C[C@@H]2C)cc1	/	/	3.9	0.3	0.1	0.4[16.7 µM]
O=C(N[C@@H]1CC[C@H](CCNC(=O)c2ccccc2F)O[C@H]1CO)c1ccc2c(c1)OCO2	-8.5	7.3	5.2	2.9	-0.1	-4.1[16.7 µM]
COc1ccc(-c2[nH]ncc2CN(C)CCN2CCOCC2)cc1F	/	7.5	-6.8	5.6	0.3	-12.7
CCCCN1C(=O)CC(SC2CC(=O)N(CCCC)C2=O)C1=O (stereo unspecified)	-0.7	8.5	-8.4	19.0	43.0*	-12.4
COc1ccccc1[C@@H]1C(c2ccc(F)cc2)=NN(c2ccccc2)[C@H]1C(=O)N1CCOC1=O	-11.5	-0.6	-10.8	-1.5	/	82.1*
Oc1c(C(c2ccccn2)N2CCCCC2)cc(Cl)c2cccnc12 (stereo unspecified)	16.7	76.7*	3.2	36.6	0.0	-17.4
C=C[C@H](Cc1ccccc1)N(Cc1ccccc1)S(=O)(=O)N(Cc1ccccc1)[C@H](C=C)Cc1ccccc1	14.0	2.6	/	28.0	-0.1	60.8*
COC(=O)[C@@]1(Cc2ccc(F)cc2)[C@H]2c3cc(C(=O)N(C)C)n(CCc4ccccn4)c3C[C@H]2CN1C(=O)c1ccccc1	8.8	9.4	/	0.2	-0.1	-13.4
CN(C)C(=O)C[C@H]1C[C@H]2c3cc(NC(=O)C4CCC4)ccc3O[C@H]2[C@@H](CO)O1	2.4	-2.2	-0.5	7.6	0.0	-40.3[16.7 µM]
CCC(=O)N1C[C@@H](C)[C@H](OC)CN(C)C(=O)c2cc(NC(=O)c3ccc(F)cc3)ccc2OC[C@H]1C	5.5	-22.1	-10.4	-3.9	-0.5	-13.3[16.7 µM]
O=C(Nc1ccc(F)cc1)N[C@H]1CC[C@@H](CCNC(=O)c2cc(Cl)cc(Cl)c2)O[C@@H]1CO	/	10.7	0.7	5.9	-0.2	-3.2[16.7 µM]
C[C@@H]1CCCCO[C@@H](CN(C)Cc2ccc(C(F)(F)F)cc2)[C@H](C)CN([C@H](C)CO)C(=O)c2cc(NC(=O)C3CCCCC3)ccc2O1	/	10.7	-1.6	18.2	-0.2	70.6*[16.7 µM]
C[C@@H]1CN([C@@H](C)CO)C(=O)c2cc(NS(=O)(=O)c3ccccc3)ccc2O[C@@H](C)CCCCO[C@@H]1CN(C)Cc1ccc2c(c1)OCO2	-3.1	-2.4	-5.2	0.2	/	-95.4[16.7 µM]
C[C@@H]1CN([C@H](C)CO)C(=O)c2cc(NS(=O)(=O)c3ccc(Cl)cc3)ccc2O[C@@H]1CN(C)S(=O)(=O)c1ccc(F)cc1	/	2.0	-4.1	7.5	-0.5	-19.5[16.7 µM]
CC(NC(=O)/C(C#N)=C/c1ccc([N+](=O)[O-])o1)c1ccccc1 (stereo unspecified)	-0.4	46.4	/	68.7*	-0.2	-245.9
CCSc1cc(C)nc2c(-c3ccccc3)c(C)nn12	/	/	-3.9	/	/	-32.7
C[C@H]1CN([C@@H](C)CO)C(=O)Cc2cc(NS(=O)(=O)c3ccc(Cl)cc3)ccc2O[C@@H]1CN(C)S(C)(=O)=O	/	-10.1	3.3	7.2	-0.2	3.2[16.7 µM]
O=C(Cc1ccccn1)NCC[C@@H]1CC[C@@H](NC(=O)Nc2ccc(C(F)(F)F)cc2)[C@@H](CO)O1	10.2	68.7*	45.5*	-13.9	0.1	0.9[16.7 µM]
C[C@@H]1CCCCO[C@H](CN(C)S(=O)(=O)c2ccc(Cl)cc2)[C@H](C)CN([C@@H](C)CO)C(=O)c2cc(NS(=O)(=O)c3ccc(F)cc3)ccc2O1	-8.8	83.1*	1.4	3.5	0.0	-104.4[16.7 µM]
CC=Cc1ccc2n(c1=O)C[C@@H]1[C@@H](CO)[C@H](C(=O)Nc3nccs3)N(Cc3ccccc3F)[C@H]21 (mixture of isomers)	/	3.8	/	-2.8	-0.2	/
CC(C)(C)NC(=O)CSc1nc(N)c(NC(=O)c2ccccc2F)c(=O)[nH]1	-5.5	-68.2	/	-1.1	43.6*	3.1
SMILES	FN deposit inh	PAX8 reporter	PGC1a acetyl inh	EWS-Fli inh	FGF22 binding	HIV Env fusion
O=C(NCC(c1cccs1)N1CCOCC1)c1cc(F)cc(F)c1 (stereo unspecified)	-1.2	12.8	/	53.5*	0.1	26.4
C[C@H]1CN([C@@H](C)CO)C(=O)c2cccc(NS(=O)(=O)c3ccc(F)cc3)c2O[C@H]1CN(C)C(=O)Nc1ccccc1	/	/	-10.0	24.4	0.1	-71.6[16.7 µM]
O=C(O)CCn1ncc2ccccc2c1=O	-0.8	-4.0	-9.1	-3.1	43.4*	4.6
COc1cc(/C=C2/C(=O)CNC2=O)ccc1O	2.0	-10.7	/	/	/	-67.8
O=[N+]([O-])c1ccc(O)c(C(C#Cc2ccccc2)N2CCOCC2)c1 (stereo unspecified)	11.3	-90.0	-1.2	-24.3	-0.1	89.5*
O=C(NCCc1ccccc1)Nc1ccc(Cl)cc1	0.9	-145.3	/	/	/	-40.9
COc1cc2c(c(OC)c1OC)-c1ccc(N(C)CC(OC)OC)c(=O)cc1[C@@H](NC(C)=O)CC2	-11.3	98.9*	/	60.0*	-0.2	i
COc1ccc(-c2oc3cc(O)c(OC)c(O)c3c(=O)c2OC)cc1O	-4.2	62.7*	-8.1	36.2	0.1	-37.2
Cc1ccc(S(=O)(=O)N(C)C[C@@H]2OCc3ccccc3-c3ccccc3C(=O)N([C@H](C)CO)C[C@H]2C)cc1	15.4	/	-4.9	3.1	-0.1	/
Cn1c(=O)cc(Nc2ccccc2)[nH]c1=O	-2.3	7.3	0.2	10.6	0.1	0.4
N#Cc1ccc(S(=O)(=O)N2CCCCC2c2cc(C(=O)Nc3cccc4c3CCCC4)no2)cc1 (stereo unspecified)	/	5.4	6.7	-1.0	0.0	59.9*
Cc1ccc2c(c1)[C@H]1[C@H](CO2)[C@H](c2ccccc2)[C@]2(C)C(=O)Nc3cc(Cl)ccc3C(=O)N12	/	/	16.3	/	/	/
CC(C)[C@H](N)C(=O)N[C@H]1CCC2C3CC=C4C[C@@H](O)CC[C@]4(C)C3CC[C@@]21C (stereo partly specified)	1.5	29.1	0.2	53.2*	0.1	/
COc1ccccc1NC(=S)Nc1cccc2cnccc12	-8.9	2.4	/	4.5	-0.2	58.3*
O=C(N/N=C/c1ccc([N+](=O)[O-])o1)c1ccncc1	-8.5	-29.6	-10.8	22.3	-0.3	-7.7
Cc1ccc(S(=O)(=O)N[C@H]2C=C[C@@H](CC(=O)NCCN3CCCCC3)O[C@H]2CO)cc1	/	4.8	104.7*	-6.8	-0.1	-18.8[16.7 µM]
